Published values pooled from the literature.
Lines come from different studies, so protocols differ.
Cell line: HepG2
Effect on: cell growth or viability

COc1ccc(-c2cc(-c3ccccc3Cl)c3c(=O)n(C)c(=O)n(C)c3n2)cc1
IC50 (MTT; 48 h): 18.9 µM

CN(C)c1ccc(O)c2c1C[C@H]1C[C@H]3[C@H](N(C)C)C(O)=C(C(N)=O)C(=O)[C@@]3(O)C(O)=C1C2=O
IC50 (ATP luminescence; 72 h): > 200 µg/mL

COc1ccc(C2CC(c3ccc(Nc4nnc(-c5ccc(Cl)cc5)c5ccccc45)cc3)=NN2)cc1 (stereo not drawn)
IC50 (MTT; 72 h): 0.19 µM

COc1ccc(-c2cc(-c3cc(OC)ccc3OC)c3c(=O)[nH]c(=O)[nH]c3n2)cc1
IC50 (MTT; 48 h): 13.1 µM

COc1ccc2[nH]c(C(=O)Nc3nc(CC(=O)O)cs3)cc2c1
IC50 (MTT; 24 h): 59.8 µM

COc1ccc(-c2cc(-c3ccc(OC)cc3)c3c(=O)[nH]c(=O)[nH]c3n2)cc1
IC50 (MTT; 48 h): 9.62 µM

CN(C)c1cc(NC(=O)Cc2cnccn2)c(O)c2c1C[C@H]1C[C@H]3[C@H](N(C)C)C(O)=C(C(N)=O)C(=O)[C@@]3(O)C(O)=C1C2=O
IC50 (ATP luminescence; 72 h): > 200 µg/mL

Nc1n[nH]c2nc(-c3cccc(O)c3)cc(-c3cc4cc(Cl)ccc4nc3N3CCOCC3)c12
IC50 (MTT; 72 h): 0.0907 µM

CN(C)c1cc(NC(=O)Cc2ccccc2)c(O)c2c1C[C@H]1C[C@H]3[C@H](N(C)C)C(O)=C(C(N)=O)C(=O)[C@@]3(O)C(O)=C1C2=O
IC50 (ATP luminescence; 72 h): 63.7 µg/mL

COc1cccc2c1C(=O)c1c(O)c3c(c(O)c1C2=O)C[C@@](O)(C(=O)CO)C[C@@H]3O[C@H]1C[C@H](N)[C@H](O)[C@H](C)O1
IC50 (MTT; 72 h): 0.355 µM

CN(C)c1cc(NC(=O)Cc2ncccn2)c(O)c2c1C[C@H]1C[C@H]3[C@H](N(C)C)C(O)=C(C(N)=O)C(=O)[C@@]3(O)C(O)=C1C2=O
IC50 (ATP luminescence; 72 h): 108 µg/mL

CCCOc1nc(-c2cccc(O)c2)cc(-c2cc3ccccc3nc2N2CCOCC2)c1C#N
IC50 (MTT; 72 h): 0.269 µM

O=C(O)Cc1csc(NC(=O)c2cc3ccccc3[nH]2)n1
IC50 (MTT; 24 h): 13.9 µM

CN(C)c1cc(NC(=O)Cc2cccnc2)c(O)c2c1C[C@H]1C[C@H]3[C@H](N(C)C)C(O)=C(C(N)=O)C(=O)[C@@]3(O)C(O)=C1C2=O
IC50 (ATP luminescence; 72 h): > 200 µg/mL

Cc1ccc(-c2cc(-c3ccc(Cl)cc3)c3c(=O)[nH]c(=O)[nH]c3n2)cc1
IC50 (MTT; 48 h): 8.46 µM
